Rows were chosen to be rich in hits. Some 3.8% of all compounds tested hit in one or more screens of this group.
DENV2 CPE rescue: inhibitors of DENV2 cytopathic effect, primary screen, cell-based, plate reader, single concentration. DENV2-infected cells, cytopathic effect rescue. CPE inhibition, % at 9.99 µM. 1.7% of 350,000 active; in the data active means CPE inhibition above about 20%, passing the limit was not always enough; tested in BHK-21 cells;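 further: 0% = median of neutral control wells and 100% = median of positive control wells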
XiGFP reactiv: activators of inactive X chromosome reactivation, primary screen, imaging, XiGFP fibroblasts, GFP high-content imaging, set 2; XiGFP mouse fibroblasts, % GFP-positive cells imaging, 3 d; cells co-treated with 5-aza-dC sensitizer; scaled so ellipticine positive control = 100%; activation, % at 7.58 µM; 0.055% of 360,000 active;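 active means mean normalized replicate activation at least 10% and every replicate at or above 10%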;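 further: 0% = median of on-plate neutral control wells and 100% = ellipticine 6 µM median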
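Assay system – SV40-immortalized XiGFP fibroblast cells, line 68-5-11 · Buffer or medium – DMEM supplemented with 5-aza-dC as sensitizing agent · Dosing – one concentration, pinned · Benchmarks – positive control ellipticine, 6 µM final · Times – 3 days compound exposure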
ARNT TACC3 PPI: disruptors of ARNT/TACC3 protein interaction, primary screen, biochemical, AlphaScreen, single concentration; 0.66% of 390,000 active; AlphaScreen His-ARNT PAS-B/GST-TACC3 binding, luminescence; TACC3 fragment carries E629A point mutation; inhibition, % at 9.99 µM; AID 623870, 2012; Transforming acidic coiled-coil-containing protein 3 (Homo sapiens), Q9Y6A5;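 active means mean inhibition of replicates at least 50% and at least half of replicates each reaching 50%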;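 further: 0% = complete ARNT plus TACC3 wells and 100% = ARNT alone without TACC3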
FN deposition inh: inhibitors of fibronectin matrix deposition, primary screen, AH1F cells, Alexa488-fibronectin fluorescence, plate reader | 0.086% of 350,000 active | AH1F fibroblasts, overnight | inhibition, % at 12.6 µM;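 active means mean inhibition across replicates of 30% or more, regardless of how many single replicates reach that level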;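 further: positive control wells lacked labelled fibronectin entirely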
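Test system: AH1F fibroblast monolayer depositing Alexa488-labelled fibronectin into matrix. Input: 10000 cells per well. Technique: fluorescence, ex 485 nm, em 525 nm. Buffer or medium: DMEM plus 2% serum, read in PBS. Timing: 1 h cell adhesion before compound, then overnight fibronectin incubation. Compound: single dose, pinned. Read-out basis: inhibition from reduced deposited-fibronectin fluorescence.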
FGF22 binding: binders of human FGF22 protein, primary screen, FGF22 synaptogenesis inhibitor project, biophysical, thermal shift, single point; Fibroblast growth factor 22 (Homo sapiens), Q9HCT0; recombinant FGF22 thermal shift, SYPRO orange fluorescence; percent of sucrose octasulfate shift, DMSO zero; activity (Tm shift, normalised), % at 9.99 µM; 1.5% of 340,000 active;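 active means mean Tm shift, scaled 0 neutral to 100 positive control, at about 1.3% or above, every replicate too, limit read from the data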
Target sequence (Q9HCT0 whole entry, looked up): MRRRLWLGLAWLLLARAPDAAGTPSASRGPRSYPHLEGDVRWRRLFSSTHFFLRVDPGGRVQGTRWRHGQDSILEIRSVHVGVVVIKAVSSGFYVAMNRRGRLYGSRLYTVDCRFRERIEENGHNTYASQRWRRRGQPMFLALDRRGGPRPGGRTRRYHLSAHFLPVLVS
SIRT5 block: SIRT5 desuccinylase inhibitors, primary screen, biochemical, fluorescence imaging, single point, set 5; NAD-dependent protein deacylase sirtuin-5, mitochondrial (Homo sapiens), Q9NXA8; Purified SirT5, succinyl-peptide AMC, trypsin-coupled fluorescence; inhibition, % at 15 µM; 1.1% of 330,000 active; AID 652115, 2013; in the data active means inhibition above about 15%
Target sequence (Q9NXA8 whole entry, looked up): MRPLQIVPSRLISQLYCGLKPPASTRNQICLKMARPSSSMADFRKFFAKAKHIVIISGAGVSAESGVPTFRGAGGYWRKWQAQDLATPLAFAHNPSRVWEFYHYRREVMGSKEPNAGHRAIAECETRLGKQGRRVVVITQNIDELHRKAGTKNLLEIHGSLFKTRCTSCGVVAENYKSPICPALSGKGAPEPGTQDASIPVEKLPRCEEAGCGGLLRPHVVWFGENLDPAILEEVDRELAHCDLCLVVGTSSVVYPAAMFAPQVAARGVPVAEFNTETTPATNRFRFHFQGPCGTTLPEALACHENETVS
* = called active by the depositor.

How did C[C@@H]1CN([C@H](C)CO)S(=O)(=O)c2ccc(/C=C/c3ccccc3)cc2O[C@@H]1CN(C)C(=O)NC1CCCC1 do in these assays?
DENV2 CPE rescue: -2.9; XiGFP reactiv: -0.4; ARNT TACC3 PPI: -5.9; FN deposition inh: 14.4; FGF22 binding: -0.4; SIRT5 block: 21.1*

What do the screens show for `Cc1cc(C)c[n+](-c2nc3ccccc3nc2[N-]S(=O)(=O)c2ccc(Br)s2)c1`?
DENV2 CPE rescue: 0.4; XiGFP reactiv: 0.2; FN deposition inh: 4.4; FGF22 binding: 44.0*; SIRT5 block: 2.2

Results for CCCCCCCCN1C(=O)[C@H](CC(=O)NCC2CCCCC2)C[C@@]2(C(=O)OCC)CCCC=C12 ?
DENV2 CPE rescue: -5.7; XiGFP reactiv: 0.1; FGF22 binding: -0.3; SIRT5 block: 0.5

What do the screens show for `C[C@@H]1CCCCO[C@@H](CN(C)C(=O)Nc2ccc3c(c2)OCO3)[C@H](C)CN([C@@H](C)CO)C(=O)c2cc(NC(=O)CCCN(C)C)ccc2O1`?
DENV2 CPE rescue: 3.8; XiGFP reactiv: 0.1; ARNT TACC3 PPI: -4.8; FGF22 binding: 0.0; SIRT5 block: -2.4

How did CN(C)C(=O)c1cccc(-c2ccc([C@@H]3[C@@H](C#N)N(C(=O)C4CCC4)[C@@H]3CO)cc2)c1 do in these assays?
DENV2 CPE rescue: 25.9*; XiGFP reactiv: -0.1; ARNT TACC3 PPI: 3.5; FN deposition inh: -15.1; FGF22 binding: 0.3; SIRT5 block: -3.1

How did COc1ccc(Cc2nnc(NC(=O)c3ccccc3Cl)s2)cc1OC do in these assays?
DENV2 CPE rescue: 40.8*; XiGFP reactiv: 0.1; ARNT TACC3 PPI: 1.0; FN deposition inh: -2.0; FGF22 binding: -0.1; SIRT5 block: 1.2

How did Cc1cc2nnc(SCC(=O)N(C)C3CCS(=O)(=O)C3)n2c2ccccc12 (configuration not stated) do in these assays?
DENV2 CPE rescue: -7.5; XiGFP reactiv: 0.3; ARNT TACC3 PPI: -1.0; FN deposition inh: -3.1; FGF22 binding: 43.1*; SIRT5 block: 4.7

How did COc1ccc(CC(=O)OCC(=O)NCCNC(=O)COC(=O)Cc2ccc(OC)cc2)cc1 do in these assays?
DENV2 CPE rescue: 60.7*; XiGFP reactiv: 0.0; ARNT TACC3 PPI: -3.8; FN deposition inh: 4.7; FGF22 binding: -0.2; SIRT5 block: -1.0

Results for C[C@@H]1CN([C@H](C)CO)C(=O)CCCn2nncc2CO[C@@H]1CN(C)C(=O)c1ccc2ccn(C)c2c1 ?
DENV2 CPE rescue: -3.6; XiGFP reactiv: 0.0; ARNT TACC3 PPI: -6.0; FN deposition inh: 1.1; FGF22 binding: -0.1; SIRT5 block: 0.6

How did COc1ccccc1NC(=O)N1CCCCN2[C@H](C1)[C@@H](c1ccc(C#CC3CCCC3)cc1)[C@@H]2CO do in these assays?
DENV2 CPE rescue: -11.4; XiGFP reactiv: -0.1; ARNT TACC3 PPI: -4.5; FGF22 binding: -1.2; SIRT5 block: 15.8*

What do the screens show for `COc1ccc(S(=O)(=O)Nc2ccc3c(c2)C(=O)N([C@H](C)CO)C[C@@H](C)[C@@H](CN(C)C(=O)Nc2ccc(C(F)(F)F)cc2)OCCCC[C@@H](C)O3)cc1`?
DENV2 CPE rescue: 52.6*; XiGFP reactiv: 0.0; ARNT TACC3 PPI: 7.1; FN deposition inh: -7.0; SIRT5 block: 1.3

What do the screens show for `Cc1nc2nc(-c3ccccc3)cn2nc1C`?
DENV2 CPE rescue: 19.9; ARNT TACC3 PPI: 11.9; FGF22 binding: 0.1; SIRT5 block: 21.5*

How did C[C@@H]1CN(C)C(=O)c2cccc(N)c2O[C@@H]1CN(C)C do in these assays?
XiGFP reactiv: 0.3; FN deposition inh: 3.8

What do the screens show for `CC(=O)Nc1ccc(NC(=O)C(C)OC(=O)CC2CCCCC2)cc1` (configuration not stated)?
DENV2 CPE rescue: -4.5; XiGFP reactiv: 0.2; ARNT TACC3 PPI: -0.1; FN deposition inh: 2.7; FGF22 binding: 0.0; SIRT5 block: 3.8

Compound activity from PubChem.
